High-throughput results as filed in PubChem BioAssay.
ADAM17 inh: ADAM17 inhibition, QFRET primary screen; recombinant ADAM17, EDANS/DABCYL FRET peptide cleavage; inhibition, % at 6.95 µM; hit rate 0.83% among 370,000;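 active means inhibition above the mean of compounds lying between control limits plus 3 SD, set per campaign, cut at about 8.5% in these data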;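 further: 0% = DMSO-only wells as the low control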
CaV13 FRET inh: Disruptors of the CACNA1D IQ motif to Ca2+-dependent inactivation inhibitor domain association, primary screening, Förster resonance energy transfer in intact living …; hit rate 0.098% among 340,000; AID 743397; inhibition, % at 12.3 µM; HEK cells, CFP/YFP FRET ICDI-IQ, plate reader, 10 min; percent FRET-ratio fall versus neutral wells;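 active means mean replicate inhibition of at least 30% and at least 1% of replicates passing that level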;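 further: 0% = median of the neutral control wells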
NRP1-CendR mod: modulators of CendR peptide binding to human neuropilin-1. O14786. inhibition, % at 25 µM. FAM-RPARPAR peptide binding to NRP-1, fluorescence polarization. hit rate 0.85% among 360,000;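 active means inhibition or corrected inhibition above about 18%, plus a signal ratio from 0.5 to 1.5, limit read from the data, passing the limit was not always enough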
ADAM10 inh: ADAM10 inhibition, QFRET primary screen. recombinant ADAM10, EDANS/DABCYL FRET peptide cleavage, 3 h. inhibition, % at 7 µM. hit rate 0.62% among 370,000. O14672;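 active means inhibition above a per-campaign cutoff equal to the mean of compounds falling between control-based bounds plus 3 SD, cut at about 20% in these data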;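 further: 0% = DMSO wells while the 100% control is not disclosed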
Target sequence (O14672 214-748 limits assumed): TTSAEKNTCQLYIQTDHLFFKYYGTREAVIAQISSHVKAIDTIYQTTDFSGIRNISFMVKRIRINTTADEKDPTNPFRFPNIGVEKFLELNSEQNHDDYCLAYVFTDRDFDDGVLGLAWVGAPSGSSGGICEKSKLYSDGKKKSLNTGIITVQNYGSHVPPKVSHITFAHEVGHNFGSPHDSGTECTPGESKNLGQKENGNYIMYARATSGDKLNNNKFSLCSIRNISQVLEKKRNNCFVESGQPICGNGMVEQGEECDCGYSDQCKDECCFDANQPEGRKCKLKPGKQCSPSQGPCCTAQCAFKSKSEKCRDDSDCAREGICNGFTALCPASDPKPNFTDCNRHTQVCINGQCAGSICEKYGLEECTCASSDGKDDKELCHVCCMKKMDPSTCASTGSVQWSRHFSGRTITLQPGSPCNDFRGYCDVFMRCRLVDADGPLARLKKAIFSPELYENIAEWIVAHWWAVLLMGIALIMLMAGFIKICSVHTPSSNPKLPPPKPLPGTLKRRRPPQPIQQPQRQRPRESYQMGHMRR
FAS TE block: FAS thioesterase (human) inhibition; recombinant FAS-TE, OMFH fluorogenic substrate, fluorescence endpoint; inhibition, % at 15 µM; P49327; hit rate 0.67% among 360,000; AID 602261;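 active means compounds whose normalised, plate-corrected inhibition of enzyme fluorescence in the single-dose primary screen is 50% or more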;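 further: 0% = DMSO with enzyme and 100% = substrate without enzyme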
Arr AP2 block: human beta-arrestin and AP2 interaction inhibition | FITC-arrestin peptide / GST-AP2 beads, flow cytometry; AP2 beta2 appendage carries R879A mutation | inhibition, % at 10 µM | hit rate 0.31% among 340,000 | AID 504490;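 active means inhibition above a set limit, near 3 SD of compounds lacking own fluorescence, cut at about 54% in these data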;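 further: plate controls were DMSO wells for no effect and 5 µM unlabelled arrestin peptide for full effect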
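Material – AP2 appendage R879A on GSH beads · Buffer or medium – PBS with 0.05% Tween 20 and 0.1% BSA · Probe or stimulus – fluorescein-tagged arrestin peptide at 50 nM final · Incubation – compound with beads 12 min RT, then probe 1 h RT · Detection – high-throughput flow cytometry of beads, ex 488, em 535 nm · Evaluation – percent response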
ADAM10 confirm: confirmation of inhibitors of human ADAM10; shares compounds with ADAM10 inh; ADAM10 QFRET peptide cleavage, EDANS fluorescence; inhibition, % at 6.95 µM; hit rate 1% among 2,100; AID 743208;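 active means inhibition above about 20% chosen separately for each screening run, limit read from the data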;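 further: 0% = DMSO wells and 100% = marimastat wells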
ADAM17 ctr: inhibits human ADAM17 in ADAM10 exosite counter-screen | hit rate 0.5% among 2,100 | shares compounds with ADAM10 inh | inhibition, % at 6.95 µM | ADAM17 QFRET peptide cleavage, EDANS fluorescence;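 active means mean triplicate inhibition above the solvent-only control wells' mean plus 3 SD, cut at about 12% in these data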;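 further: 0% = DMSO wells and 100% = marimastat wells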
The depositor's hits bear a star. The list is not random: actives were taken first. Their share in the collection is about 2.9%.

For COc1cccc(CN2C(=O)[C@H]3Cc4c([nH]c5ccccc45)C(C)(C)N3C2=O)c1 the results were ADAM17 inh 5, CaV13 FRET inh -12, NRP1-CendR mod -2, ADAM10 inh 21*, FAS TE block 23, Arr AP2 block 6, ADAM10 confirm 3 and ADAM17 ctr 1.
`COc1ccc(-n2c(SCC(=O)Nc3ccc(OCc4ccccc4)cc3)nnc2-c2ccc(C)cc2)cc1` gave ADAM17 inh 0 and ADAM10 inh -3.
CC1CC(=O)C2=C(C1)Nc1ccccc1SC2c1ccc(F)cc1 (centres undefined) was read as ADAM17 inh 2, CaV13 FRET inh -4, NRP1-CendR mod 4, ADAM10 inh 21*, FAS TE block 12, Arr AP2 block 22, ADAM10 confirm 4 and ADAM17 ctr 1.
Screening COc1ccc(NC(=S)NC23CN4CN(CN(C4)C2)C3)cc1 returned ADAM17 inh 1, CaV13 FRET inh -5, NRP1-CendR mod -12, ADAM10 inh 83*, FAS TE block -13, Arr AP2 block -2, ADAM10 confirm 1 and ADAM17 ctr 0.
`CC(C)CCNC(=O)C(c1ccc(O)cc1)N(Cc1cccs1)C(=O)C1COc2ccccc2O1` (centres undefined) gave ADAM17 inh 8, CaV13 FRET inh -3, NRP1-CendR mod 5, ADAM10 inh 22*, FAS TE block 15, Arr AP2 block 17, ADAM10 confirm 6 and ADAM17 ctr 2.
`Cc1cc(C)n2nc(SCc3ccccc3)nc2n1` gave ADAM17 inh 4, CaV13 FRET inh -5, NRP1-CendR mod -1, ADAM10 inh 22*, FAS TE block -2, Arr AP2 block 13, ADAM10 confirm 0 and ADAM17 ctr 0.
Screening O=C(N/N=C/C=C/c1ccccc1)c1ccccn1 returned ADAM17 inh -5, CaV13 FRET inh -4, NRP1-CendR mod 8, ADAM10 inh -6, FAS TE block 0 and Arr AP2 block 36.
For CCCCOc1ccccc1C(=O)NNC(=S)NC(=O)c1ccccc1[N+](=O)[O-] the results were ADAM17 inh 8, CaV13 FRET inh -2, NRP1-CendR mod 10, ADAM10 inh 27*, FAS TE block 2, Arr AP2 block 36, ADAM10 confirm 7 and ADAM17 ctr 2.
Screening OC[C@@H]1CN(Cc2ccc(F)cc2)C[C@H](n2cnc3c(NCc4ccc(F)cc4)ncnc32)O1 returned ADAM17 inh 1, CaV13 FRET inh -10, NRP1-CendR mod -7, ADAM10 inh 0 and FAS TE block -4.
COc1ccc(S(=O)(=O)Nc2cc(OC)c(NC(=O)c3ccco3)cc2OC)cc1 was read as ADAM17 inh 8, CaV13 FRET inh -5, NRP1-CendR mod -15, ADAM10 inh 21*, FAS TE block 25, Arr AP2 block -4, ADAM10 confirm 1 and ADAM17 ctr 0.
`OC(c1ccc(Cl)c(F)c1)c1ncc(-c2ccc(Cl)cc2)[nH]1` (centres undefined) gave ADAM17 inh 7, CaV13 FRET inh -5, NRP1-CendR mod -8, ADAM10 inh 20*, FAS TE block 28, ADAM10 confirm 3 and ADAM17 ctr 1.
Screening COc1cc(C(=O)N/C(=C\c2cn(S(=O)(=O)N(C)C)c3ccccc23)C(=O)NCCCO)cc(OC)c1OC returned ADAM17 inh 4, CaV13 FRET inh 0, NRP1-CendR mod 17, ADAM10 inh 6, FAS TE block -6 and Arr AP2 block -13.
O=C1C(=Cc2cn(-c3ccccc3)nc2-c2ccc(OCc3ccccc3F)cc2)SC(=S)N1CCS(=O)(=O)O was read as ADAM17 inh 3, CaV13 FRET inh -7, NRP1-CendR mod -136, ADAM10 inh 26*, FAS TE block 42, ADAM10 confirm 7 and ADAM17 ctr 0.
`Cc1csc(NC(=O)Cc2coc3cc(C)c(C(C)C)cc23)n1` gave ADAM17 inh 7, CaV13 FRET inh -5, NRP1-CendR mod -2, ADAM10 inh 23*, FAS TE block 23, Arr AP2 block -1, ADAM10 confirm 7 and ADAM17 ctr 1.
Cn1c(N=Nc2ccccc2)nc2ccccc21 was read as ADAM17 inh 8, CaV13 FRET inh -7, NRP1-CendR mod 10, ADAM10 inh 22*, FAS TE block -11, Arr AP2 block 19, ADAM10 confirm 2 and ADAM17 ctr 0.
For CC1(C)OC(=O)C2=C(C[C@@H](C3CC3)O[C@@H]2C2CC2)O1 the results were ADAM17 inh -7, CaV13 FRET inh -5, NRP1-CendR mod -7, ADAM10 inh -11 and FAS TE block -11.
Screening CCOC(=O)COc1ccc2c(c1)c(C(C)=O)c(C)n2-c1ccc(OC)cc1 returned ADAM17 inh 7, CaV13 FRET inh -3, NRP1-CendR mod 4, ADAM10 inh 21*, FAS TE block 12, Arr AP2 block 33, ADAM10 confirm 3 and ADAM17 ctr 1.
`O=C(O)Cn1nnnc1SCC(=O)Nc1ccc(OC(F)(F)F)cc1` gave ADAM17 inh -5, CaV13 FRET inh 0, NRP1-CendR mod -2, ADAM10 inh 82*, FAS TE block -7, Arr AP2 block 4, ADAM10 confirm -1 and ADAM17 ctr 0.
O=C(Nc1ccc(S(=O)(=O)Nc2nccs2)cc1)/C(=C/c1ccccc1Cl)NC(=O)c1ccccc1 was read as ADAM17 inh 8, CaV13 FRET inh -6, NRP1-CendR mod -32, ADAM10 inh 32*, FAS TE block -4, Arr AP2 block -11, ADAM10 confirm 1 and ADAM17 ctr 0.
`O=C(N[C@H](Cc1ccccc1)C(=O)NCC1CCCCC1)[C@H]1O[C@@H](n2ccc(=O)[nH]c2=O)[C@H](O)[C@@H]1O` gave ADAM17 inh -1, CaV13 FRET inh -6 and ADAM10 inh -13.
Screening CC(C)C[C@H](NC(=O)c1ccccn1)C(=O)N1CCC[C@H]1C(=O)NCc1ccccc1 returned ADAM17 inh -1, CaV13 FRET inh -12 and ADAM10 inh -9.
O=C(CSc1nc2ccccc2[nH]1)Nc1ccc2c(c1)CCC2 was read as ADAM17 inh -4, CaV13 FRET inh -16, NRP1-CendR mod 3, ADAM10 inh 20*, FAS TE block -4, Arr AP2 block -2, ADAM10 confirm 2 and ADAM17 ctr 0.
